Measurements of several laboratories.
Each line is one published result; the experiments were not run side by side.
Target: Macrophage-stimulating protein receptor (MST1R, Homo sapiens, UniProt Q04912)

SMILES | effect on | action | technique | tested at | endpoint | value
COc1cc(Nc2ncc(F)c(Nc3ccc4c(n3)NC(=O)C(C)(C)O4)n2)cc(OC)c1OC | binding |  | competition with immobilised ligand | 10 µM | inhibition | 100%
N#CC1(c2ccccn2)CCN(Cc2cc(C(=O)O)c(=O)n3ccccc23)CC1 | cell-free assay |  | competition with immobilised ligand | 1 µM | remaining binding | 100%
COc1ncccc1-c1cnn2ccc(N3CCN(C(=O)OC(C)C)CC3)nc12 | binding |  | competition with immobilised ligand | 1 µM | remaining binding | 100%
Cn1cc(-c2cccc(N3CCc4c(sc5c4CC(C)(C)C5)C3=O)c2CO)cc(Nc2ccncn2)c1=O | enzyme activity | inhibitor |  | 1 µM | inhibition | 11%
C#Cc1n[nH]c2c(-c3cn([C@@H](C)c4ccccn4)c(=O)[nH]c3=O)cc(F)cc12 | enzyme activity | inhibitor |  | 0.1 µM | inhibition | 47.6%
CC(C)(C)c1cc(C=C(C#N)C#N)cc(Br)c1O | enzyme activity | inhibitor |  | 0.5 µM | remaining activity | 105%
Cn1cc(-c2cc(F)cc(N3CCn4c(cc5c4CCCC5)C3=O)c2CO)cc(Nc2ccc(N3CCN(C4COC4)CC3)cn2)c1=O | enzyme activity | inhibitor |  | 0.1 µM | inhibition | 8%
Cn1cncc1[C@@](O)(COc1ccc(C#N)cc1-c1ccc(OC(F)(F)F)cc1)c1ccc(C#N)cc1 | cell-free assay |  | competition with immobilised ligand | 1 µM | remaining binding | 100%
Cc1nn(C)cc1-c1nc2c(N3CCN(Cc4ccc(Cl)cc4)CC3)c(Cl)cnc2[nH]1 | binding |  | competition with immobilised ligand | 1 µM | remaining binding | 100%
C#Cc1n[nH]c2c(-c3cn([C@@H](C)c4ccccc4)c(=O)[nH]c3=O)cc(F)cc12 | enzyme activity | inhibitor |  | 0.1 µM | inhibition | 38.6%
O=c1[nH]c2ccccc2n1C1CCN(Cc2ccc(-c3[nH]c4cc5ncnc5cc4nc3-c3ccccc3)cc2)CC1 | cell-free assay |  |  | 0.5 µM | remaining signal | 111%
